Measured values from paper PMC4596243 (Cancer chemotherapy and pharmacology, 2013).
Several values for one entry are separate records, joined by “and”; a condition that tells them apart may be missing. Equal entries are not always repeated. Where two headings read alike, the source gives them in different places.

What was measured:
[1] = TMZ administered with TNP-470; murine glioma model; cited from earlier work
[2] = tested on: U87 glioma; experiment: In vivo susceptibility-contrast MRI of tumor vasculature after cediranib; set-up: species or system mice; conditions: cediranib once daily
How it was run: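 Mice bearing brain U87 tumours imaged at 9.4T on day 12 (2 control, 2 given test compound once daily until sacrifice) or day 21 (3 control, 1 treated). Multi-echo gradient-echo (TR 400 ms) and spin-echo (TR 2000 ms), 16 coronal 1-mm slices, 0.1 mm in-plane, before/after i.v. Feridex 25 mg Fe/kg. Vessel size from (ΔR2*/ΔR2)^3/2; manual tumour ROIs versus mirrored contralateral ROIs, histograms compared.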

[3] = tested on: recurrent GBM; conditions: cited from earlier work
[4] = format: in vivo, rat; conditions: for AUC(0-inf): AUC0–∞
[5] = corrected for recovery, post-cediranib, individual animal
[6] = corrected for recovery, pre-cediranib, individual animal
[7] = post- vs pre-cediranib, tumor ECF, not statistically significant

For CO[C@@H]1[C@H](OC(=O)NC(=O)CCl)CC[C@]2(CO2)[C@H]1[C@@]1(C)O[C@@H]1CC=C(C)C [TNP-470], the “reduction of TMZ in tumor concentrations” value [1] is given as 50%.
In the case of COc1cc2c(Oc3ccc4[nH]c(C)cc4c3F)ncnc2cc1OCCCN1CCCC1 [cediranib], the “average vessel size (ΔR2*/ΔR2)^3/2 in treated tumor” value ([2]; D12) is given as “lower compared to the contralateral ROI”, the “effect on vessel size in treated tumor” value ([2]; D21) is given as “not apparent” and the “progression-free survival (PFS)” value ([3]; cediranib monotherapy, recurrent GBM patients) is given as “increased progression-free survival”. The “duration of tumor vessel normalization” value ([3]; once daily cediranib, patients with recurrent GBM, starting as early as one day after the treatment) was “at least 28 days”.
For Cn1nnc2c(C(N)=O)ncn2c1=O [TMZ, temozolomide], the “AUC0–∞” value [4, 5] was 3120 ng·h/mL and 4520 ng·h/mL and 3870 ng·h/mL and 3100 ng·h/mL, the Cmax [4, 5] was 1610 ng/mL and 650 ng/mL and 310 ng/mL and 1290 ng/mL and 640 ng/mL and 690 ng/mL and the T1/2 [4, 5] was 1.5 h and 1.7 h and 3.4 h. The “AUC0–∞” value [4, 6] was 1730 ng·h/mL and 2380 ng·h/mL and 600 ng·h/mL and 2480 ng·h/mL and 1500 ng·h/mL and 1970 ng·h/mL and 2090 ng·h/mL, the Cmax [4, 6] was 460 ng/mL and 620 ng/mL and 190 ng/mL and 710 ng/mL and 690 ng/mL and 900 ng/mL and 530 ng/mL and the AUC(0-inf) ([4]; male, athymic, rat, tumor ECF (brain microdialysate), po, 50 mg/kg, corrected for recovery, post-cediranib, mean ± S.D.) was 3720 ± 610 ng·h/mL. It also gave an AUC(0-inf) ([4]; male, athymic, rat, tumor ECF (brain microdialysate), po, 50 mg/kg, corrected for recovery, pre-cediranib, mean ± S.D.) of 1820 ± 640 ng·h/mL, an AUC(0-inf) ([4]; male, athymic, rat, tumor ECF (brain microdialysate), po, 50 mg/kg, raw data, post-cediranib, mean ± S.D.) of 2840 ± 400 ng·h/mL and an AUC(0-inf) ([4]; male, athymic, rat, tumor ECF (brain microdialysate), po, 50 mg/kg, raw data, pre-cediranib, mean ± S.D.) of 1310 ± 510 ng·h/mL. For the same molecule, the Cmax ([4]; male, athymic, rat, tumor ECF (brain microdialysate), po, 50 mg/kg, Cmax, corrected for recovery, post-cediranib, mean ± S.D.) was 830 ± 450 ng/mL, the Cmax ([4]; male, athymic, rat, tumor ECF (brain microdialysate), po, 50 mg/kg, Cmax, corrected for recovery, pre-cediranib, mean ± S.D.) was 590 ± 220 ng/mL and the half-life ([4]; male, athymic, rat, tumor ECF (brain microdialysate), po, 50 mg/kg, T1/2, corrected for recovery, post-cediranib, mean ± S.D.) was 2 ± 0.9 h. The half-life ([4]; male, athymic, rat, tumor ECF (brain microdialysate), po, 50 mg/kg, T1/2, corrected for recovery, pre-cediranib, mean ± S.D.) was 1.7 ± 0.3 h, the half-life ([4]; male, athymic, rat, tumor ECF (brain microdialysate), po, 50 mg/kg, T1/2, raw data, post-cediranib, mean ± S.D.) was 2 ± 0.9 h and the half-life ([4]; male, athymic, rat, tumor ECF (brain microdialysate), po, 50 mg/kg, T1/2, raw data, pre-cediranib, mean ± S.D.) was 1.7 ± 0.3 h. The “increase in ECF-TMZ AUC0-∞ after cediranib administration” value [4, 7] was 2.0 fold and 2 fold, the “increase in ECF-TMZ Cmax after cediranib administration” value [4, 7] was 1.4 fold and the Cmax ([4]; raw data, pre-cediranib, TMZ 50 mg/kg oral, tumor ECF, individual animal) was 510 ng/mL and 540 ng/mL and 380 ng/mL and 400 ng/mL and 470 ng/mL and 100 ng/mL.
